Test system in one data set: not listed separately
The experiment in a line: Selectivity index, ratio of ED50 for African green monkey Vero cells to ED50 for Trypanosoma cruzi. The data set is classed as toxicity. Particulars: Vero cells versus Trypanosoma cruzi, read-out: Ratio ED50. The method in brief:
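Calculated as ED50 for Vero cytotoxicity divided by ED50 for the parasite.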
Take `N#C[Se]CCOc1ccc(Oc2cccc(F)c2)cc1`: the selectivity ratio was found to be 1800.

As for `N#C[Se]CCOc1cccc(Oc2ccccc2F)c1`, the selectivity ratio turned out to be 1110.

As to `N#C[Se]CCOc1cccc(I)c1`, the selectivity ratio is over 11.5.

For `N#C[Se]CCOc1ccc(Cl)cc1Cl`, the selectivity ratio is over 45.3.

Take `N#CSCCOc1ccc(Sc2ccccc2)cc1`: the selectivity ratio is over 10.9.

In the case of `N#C[Se]CCOc1cccc(Oc2ccc(F)cc2)c1`, the selectivity ratio is over 1260.

Turning to `N#C[Se]CCOc1cccc(Oc2ccccc2)c1`, the selectivity ratio was over 1760.

For `N#C[Se]CCOc1cccc(Oc2ccc(Cl)cc2)c1`, the selectivity ratio was over 1100.

For `N#CSCC1Cc2cc(Oc3ccccc3)ccc2O1` (stereo not drawn), the selectivity ratio was over 10.4.

Regarding `N#C[Se]CCOc1ccc(Oc2ccccc2)cc1`, the selectivity ratio was over 917.

For the molecule `N#C[Se]CCOc1cccc(Oc2cccc(F)c2)c1`, the selectivity ratio was over 833.

`N#C[Se]CC1Cc2cc(Oc3ccccc3)ccc2O1` (racemic): the selectivity ratio was over 1500.

Take `N#C[Se]CC1Cc2ccc(Oc3ccccc3)cc2O1` (racemic): the selectivity ratio was over 1040.

`N#C[Se]CC1Cc2c(Oc3ccccc3)cccc2O1` (racemic): the selectivity ratio was over 307.

A further data set relates to Trypanosoma cruzi. The data set can be described thus: Antitrypanosomal activity against tdTomato red labeled trypomastigote stage of Trypanosoma cruzi infected in gamma-irradiated African green monkey Vero cells after 3 days by fluorescence assay. The data set is classed as functional. Particulars: light or radiation study, 72 h, read-out: ED50 (the source's name). An outline of the steps:
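Vero cells, gamma-irradiated at 2,000 Rads, were seeded at 3.4×10^4 per well in RPMI with 10% FBS and incubated overnight at 35 °C, 7% CO2. They were infected with 3.4×10^5 CL-strain tdTomato trypomastigotes per well for 5 h, then washed. Serial dilutions of 1.56–25 μM were run in quadruplicate, with benznidazole at 0.39–6.25 μM. Fluorescence was read at day 3. ED50 was obtained by non-linear regression.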
Turning to `N#CSCCOc1ccc(Oc2ccccc2)cc1`, the EC50 is 5 µM.

As for `N#CSCc1cc2cc(Oc3ccccc3)ccc2o1`, the EC50 amounted to 5.19 µM.

For the molecule `N#COCCOc1ccc(Oc2ccccc2)cc1`, the EC50 is over 10 µM.

On to `N#C[Se]CCOc1ccc(Oc2cccc(F)c2)cc1`, for which the EC50 came to 0.085 µM.

Consider `N#C[Se]CCOc1cccc(Oc2ccccc2F)c1`, for which the EC50 turned out to be 0.126 µM.

In the case of `N#C[Se]CCOc1cccc(I)c1`, the EC50 is 5.44 µM.

For `N#C[Se]CCOc1ccc(Cl)cc1Cl`, the EC50 was 1.38 µM.

For the molecule `N#CSCCOc1ccc(Sc2ccccc2)cc1`, the EC50 came out at 5.73 µM.

Turning to `N#C[Se]CCOc1cccc(Oc2ccc(F)cc2)c1`, the EC50 was found to be 0.099 µM.

`N#C[Se]CCOc1cccc(Oc2ccccc2)c1`: the EC50 is 0.085 µM.

Regarding `N#C[Se]CCOc1ccc(Oc2ccc(F)cc2)cc1`, the EC50 amounted to 0.271 µM.

For the molecule `CCOP(=O)(OCC)C(CNCCOc1ccccc1)P(=O)(OCC)OCC`, the EC50 turned out to be 5.38 µM.

With `N#C[Se]CCOc1cccc(Oc2ccc(Cl)cc2)c1`, the EC50 was determined as 0.114 µM.

Regarding `NC(=O)OCCOc1ccc(Oc2ccccc2)cc1`, the EC50 is over 10 µM.

For the molecule `O=P(O)(O)C(CNCCOc1ccccc1)P(=O)(O)O`, the EC50 stood at 5.69 µM.

`N#CSCC1Cc2cc(Oc3ccccc3)ccc2O1` (stereo not drawn): the EC50 came to 5.99 µM.

As to `O=[N+]([O-])c1ccc(Oc2cccc(Br)c2)cc1`, the EC50 was over 100 µM.

Take `N#C[Se]CCOc1ccc(Oc2ccccc2)cc1`: the EC50 came to 0.109 µM.

Turning to `N#C[Se]CCOc1cccc(Oc2cccc(F)c2)c1`, the EC50 is 0.075 µM.

Turning to `N#C[Se]CCOc1ccc(I)cc1`, the EC50 was over 10 µM.

As for `N#CSCCOc1cccc(Sc2ccccc2)c1`, the EC50 was over 10 µM.

In the case of `N#C[Se]CC1Cc2cc(Oc3ccccc3)ccc2O1` (racemic), the EC50 worked out at 0.083 µM.

`N#C[Se]CC1Cc2ccc(Oc3ccccc3)cc2O1` (racemic): the EC50 came out at 0.12 µM.

As to `N#C[Se]CC1Cc2c(Oc3ccccc3)cccc2O1` (racemic), the EC50 was found to be 0.407 µM.

As to `O=C(Cn1ccnc1[N+](=O)[O-])NCc1ccccc1` [BENZNIDAZOLE], the EC50 is 1.5 µM.

The next data set deals with Toxoplasma gondii. The data set can be described thus: Antiparasitic activity against tachyzoite stage of Toxoplasma gondii expressing red fluorescent protein infected in gamma-irradiated African green monkey Vero cells by fluorescence assay. Type of data set: functional. The note with it: light or radiation study, read-out: ED50 (the source's name). The method in brief:
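Tachyzoites expressing red fluorescent protein, assayed per an earlier method with published modifications. Plates were read with lids on, bottom read, excitation 544 nm and emission 590 nm. Values are the mean of one experiment carried out in triplicate.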
For `N#CSCCOc1ccc(Oc2ccccc2)cc1`, the EC50 turned out to be 4.8 µM.

As for `N#CSCCOc1ccc(Sc2ccccc2)cc1`, the EC50 came to 4.58 µM.

Regarding `N#C[Se]CCOc1cccc(Oc2ccccc2)c1`, the EC50 was determined as 2.87 µM.

Take `N#CSCC1Cc2cc(Oc3ccccc3)ccc2O1` (stereo not drawn): the EC50 is over 10 µM.

As for `N#C[Se]CCOc1ccc(Oc2ccccc2)cc1`, the EC50 turned out to be 3.7 µM.

Consider `N#CSCCOc1cccc(Sc2ccccc2)c1`, for which the EC50 is 3.58 µM.

Test system in the next data set: not listed separately
The data set can be described thus: Cytotoxicity against African green monkey Vero cells after 3 to 4 days by Alamar Blue dye-based spectrophotometric method. Type of data set: cell-based. The note with it: chlorocebus sabaeus, read-out: ED50 (the source's name). The method in brief:
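Vero cell cytotoxicity was measured by Alamar Blue assay following a previously described method.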
On the technique in general: The colour change of resazurin is a common sign of viable cells or microbes.
For `N#CSCCOc1ccc(Oc2ccccc2)cc1`, the CC50 was 82.6 µM.

Take `N#C[Se]CCOc1ccc(Oc2cccc(F)c2)cc1`: the CC50 came to 153 µM.

Regarding `N#C[Se]CCOc1cccc(Oc2ccccc2F)c1`, the CC50 turned out to be 140 µM.

In the case of `N#C[Se]CCOc1cccc(I)c1`, the CC50 was over 62.5 µM.

Take `N#C[Se]CCOc1ccc(Cl)cc1Cl`: the CC50 is over 62.5 µM.

With `N#CSCCOc1ccc(Sc2ccccc2)cc1`, the CC50 was over 62.5 µM.

On to `N#C[Se]CCOc1cccc(Oc2ccc(F)cc2)c1`, for which the CC50 is over 125 µM.

In the case of `N#C[Se]CCOc1cccc(Oc2ccccc2)c1`, the CC50 was over 150 µM.

For `N#C[Se]CCOc1ccc(Oc2ccc(F)cc2)cc1`, the CC50 amounted to 122 µM.

In the case of `N#C[Se]CCOc1cccc(Oc2ccc(Cl)cc2)c1`, the CC50 was over 125 µM.

For the molecule `N#CSCC1Cc2cc(Oc3ccccc3)ccc2O1` (stereo not drawn), the CC50 was over 62.5 µM.

For the molecule `N#C[Se]CCOc1ccc(Oc2ccccc2)cc1`, the CC50 is over 100 µM.

As to `N#C[Se]CCOc1cccc(Oc2cccc(F)c2)c1`, the CC50 is over 62.5 µM.

With `N#C[Se]CCOc1ccc(I)cc1`, the CC50 is over 50 µM.

On to `N#CSCCOc1cccc(Sc2ccccc2)c1`, for which the CC50 was over 50 µM.

In the case of `N#C[Se]CC1Cc2cc(Oc3ccccc3)ccc2O1` (racemic), the CC50 is over 125 µM.

As for `N#C[Se]CC1Cc2ccc(Oc3ccccc3)cc2O1` (racemic), the CC50 is over 125 µM.

In the case of `N#C[Se]CC1Cc2c(Oc3ccccc3)cccc2O1` (racemic), the CC50 is over 125 µM.
